Test results from ChEMBL document CHEMBL4373711, “Development of 3,5-Dinitrophenyl-Containing 1,2,4-Triazoles and Their Trifluoromethyl Analogues as Highly Efficient Antitubercular Agents Inhibiting Decaprenylphosphoryl-β-d-ribofuranose 2'-Oxidase” (J Med Chem, 2019).
Converted amounts (≈) assume the structure as drawn. The source made the active and inactive calls. The rule behind the calls is not given here.

Legend:
[1] = tested on: Mycobacterium tuberculosis; experiment: Antimycobacterial activity against Mycobacterium tuberculosis H37Rv CNCTC My 331/88 after 14 days; type: functional; conditions: H37Rv CNCTC My 331/88, 336 h
How it was run: (§1)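 M. tuberculosis strains (H37Rv and clinical MDR/XDR isolates) tested by microdilution in Šula's semisynthetic medium. Compounds were dissolved in DMSO and tested at 32 to 0.03 µM in twofold steps. Inoculum was a 1.0 McFarland suspension diluted 10-3. Plates were incubated at 37 °C and read at 14 and 21 days.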

[2] = tested on: Mycobacterium tuberculosis; experiment: Antimycobacterial activity against Mycobacterium tuberculosis H37Rv CNCTC My 331/88 after 21 days; type: functional; conditions: H37Rv CNCTC My 331/88, 504 h; how it was run: as §1
Mycobacterium avium [3] = experiment: Antimycobacterial activity against Mycobacterium avium CNCTC My 330/88 after 14 days; type: functional; conditions: CNCTC My 330/88, 336 h
How it was run: (§2)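 M. avium was tested by microdilution in Šula's semisynthetic medium, with compounds dissolved in DMSO and serially diluted from 1000 down to 1. Inoculum was a 1.0 McFarland suspension diluted 10-5. Plates were incubated at 37 °C and read at 14 and 21 days. […] Isoniazid and rifampicin served as standards.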

Mycobacterium avium [4] = experiment: Antimycobacterial activity against Mycobacterium avium CNCTC My 330/88 after 21 days; type: functional; conditions: CNCTC My 330/88, 504 h; how it was run: as §2
Mycobacterium kansasii [5] = experiment: Antimycobacterial activity against Mycobacterium kansasii CNCTC My 235/80 after 7 days; type: functional; conditions: CNCTC My 235/80, 168 h
How it was run: (§3)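 Microdilution in Šula's semisynthetic medium; compounds in DMSO at 32–0.03 µM. Inoculum from 1.0 McFarland suspension diluted 10-4. […] Isoniazid and rifampicin as reference drugs.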

Mycobacterium kansasii [6] = experiment: Antimycobacterial activity against Mycobacterium kansasii CNCTC My 235/80 after 14 days; type: functional; conditions: CNCTC My 235/80, 336 h; how it was run: as §3
Mycobacterium kansasii [7] = experiment: Antimycobacterial activity against Mycobacterium kansasii CNCTC My 235/80 after 21 days; type: functional; conditions: CNCTC My 235/80, 504 h; how it was run: as §3
Mycobacterium kansasii [8] = experiment: Antimycobacterial activity against Mycobacterium kansasii 6509/96 after 7 days; type: functional; conditions: 6509/96, 168 h; how it was run: as §3
Mycobacterium kansasii [9] = experiment: Antimycobacterial activity against Mycobacterium kansasii 6509/96 after 14 days; type: functional; conditions: 6509/96, 336 h; how it was run: as §3
Mycobacterium kansasii [10] = experiment: Antimycobacterial activity against Mycobacterium kansasii 6509/96 after 21 days; type: functional; conditions: 6509/96, 504 h; how it was run: as §3
[11] = tested on: Mycobacterium tuberculosis; experiment: Antimycobacterial activity against XDR Mycobacterium tuberculosis Praha 131 after 14 days; type: functional; conditions: for MIC99: Praha 131, 336 h; how it was run: as §1
Staphylococcus aureus [12] = experiment: Antibacterial activity against Staphylococcus aureus subsp. aureus ATCC 29213 CCM 4223 at highest concentration measured after 24 to 48 hrs by alamar blue dye based broth microdilution assay; type: functional, organism-based
Staphylococcus aureus [13] = experiment: Antibacterial activity against methicillin-resistant Staphylococcus aureus subsp. aureus ATCC 43300 CCM 4750 at highest concentration measured after 24 to 48 hrs by alamar blue dye based broth microdilution assay; type: functional, organism-based
[14] = tested on: Staphylococcus epidermidis; experiment: Antibacterial activity against Staphylococcus epidermidis at highest concentration measured after 24 to 48 hrs by alamar blue dye based broth microdilution assay; type: functional, organism-based
Enterococcus faecalis = experiment: Antibacterial activity against Enterococcus faecalis ATCC 29212 CCM 4224 at highest concentration measured after 24 to 48 hrs by alamar blue dye based broth microdilution assay; type: functional, organism-based
Escherichia coli = experiment: Antibacterial activity against Escherichia coli ATCC 25922 CCM 3954 at highest concentration measured after 24 to 48 hrs by alamar blue dye based broth microdilution assay; type: functional, organism-based
Klebsiella pneumoniae = experiment: Antibacterial activity against Klebsiella pneumoniae at highest concentration measured after 24 to 48 hrs by alamar blue dye based broth microdilution assay; type: functional, organism-based
Serratia marcescens = experiment: Antibacterial activity against Serratia marcescens at highest concentration measured after 24 to 48 hrs by alamar blue dye based broth microdilution assay; type: functional, organism-based
Pseudomonas aeruginosa = experiment: Antibacterial activity against Pseudomonas aeruginosa ATCC 27853 CCM 3955 at highest concentration measured after 24 to 48 hrs by alamar blue dye based broth microdilution assay; type: functional, organism-based
Candida albicans = experiment: Antifungal activity against Candida albicans ATCC 24433 CCM 8320 at highest concentration measured after 24 to 48 hrs by alamar blue dye based broth microdilution assay; type: functional, organism-based
Pichia kudriavzevii = experiment: Antifungal activity against Candida krusei ATCC 6258 CCM8271 at highest concentration measured after 24 to 48 hrs by alamar blue dye based broth microdilution assay; type: functional, organism-based
Candida parapsilosis = experiment: Antifungal activity against Candida parapsilosis ATCC 22019 CCM 8260 at highest concentration measured after 24 to 48 hrs by alamar blue dye based broth microdilution assay; type: functional, organism-based
Candida tropicalis = experiment: Antifungal activity against Candida tropicalis ATCC 750 CCM 8264 at highest concentration measured after 24 to 48 hrs by alamar blue dye based broth microdilution assay; type: functional, organism-based
Aspergillus fumigatus = experiment: Antifungal activity against Aspergillus fumigatus ATCC 204305 at highest concentration measured after 24 to 48 hrs by alamar blue dye based broth microdilution assay; type: functional, organism-based
Aspergillus flavus = experiment: Antifungal activity against Aspergillus flavus CCM 8363 at highest concentration measured after 24 to 48 hrs by alamar blue dye based broth microdilution assay; type: functional, organism-based
Lichtheimia corymbifera = experiment: Antifungal activity against Lichtheimia corymbifera CCM 8077 at highest concentration measured after 24 to 48 hrs by alamar blue dye based broth microdilution assay; type: functional, organism-based
[15] = tested on: Trichophyton interdigitale; experiment: Antifungal activity against Trichophyton interdigitale ATCC 9533 CCM 8377 at highest concentration measured after 72 to 120 hrs by alamar blue dye based broth microdilution assay; type: functional
HepG2 = experiment: Cytotoxicity against human HepG2 cells assessed as reduction in cell viability after 48 hrs by CellTiter 96 aqueous one solution assay; type: cell-based; conditions: HepG2, 48 h
[16] = Cytotoxicity against human HepG2 cells assessed as cell viability at 30 uM after 48 hrs by CellTiter 96 aqueous one solution assay relative to control; type: cell-based; conditions: read-out: Activity
How it was run: (§4)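 HepG2 (DMEM, 10% FBS, 1 mM pyruvate) or A431 (DMEM, 10% FBS) seeded 10,000 cells/well, 24 h at 37 °C, 5% CO2, then 30 µM compound for 48 h. MTS reagent 60 min, absorbance 490 nm, background subtracted; 0.1% DMSO vehicle = 100%, 10% SDS = 0% viability.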

A-431 = experiment: Cytotoxicity against human A431 cells assessed as reduction in cell viability after 48 hrs by CellTiter 96 aqueous one solution assay; type: cell-based; conditions: A-431, 48 h
[17] = Cytotoxicity against human A431 cells assessed as cell viability at 30 uM after 48 hrs by CellTiter 96 aqueous one solution assay relative to control; type: cell-based, A-431; conditions: read-out: Activity; how it was run: as §4

Row | Molecule | MIC99 [1] | MIC99 [2] | MIC99 (Mycobacterium avium [3]) | MIC99 (Mycobacterium avium [4]) | MIC99 (Mycobacterium kansasii [5]) | MIC99 (Mycobacterium kansasii [6]) | MIC99 (Mycobacterium kansasii [7]) | MIC99 (Mycobacterium kansasii [8]) | MIC99 (Mycobacterium kansasii [9]) | MIC99 (Mycobacterium kansasii [10]) | MIC99 [11] | further results
1 | CO[C@H]1/C=C/O[C@@]2(C)Oc3c(C)c(O)c4c(O)c(c(/C=N/N5CCN(C)CC5)c(O)c4c3C2=O)NC(=O)/C(C)=C\C=C\[C@H](C)[C@H](O)[C@@H](C)[C@@H](O)[C@@H](C)[C@H](OC(C)=O)[C@@H]1C [RIFAMPIN] | 0.25 µM (≈ 0.206 µg/mL) | 0.25 µM (≈ 0.206 µg/mL) | 32 µM (≈ 26.3 µg/mL) | 62 µM (≈ 51 µg/mL) | 0.125 µM (≈ 0.103 µg/mL) | 0.25 µM (≈ 0.206 µg/mL) | 0.25 µM (≈ 0.206 µg/mL) | 0.125 µM (≈ 0.103 µg/mL) | 0.25 µM (≈ 0.206 µg/mL) | 0.25 µM (≈ 0.206 µg/mL) | > 8 µM | –
2 | O=[N+]([O-])c1cc(CSc2nnc(-c3ccccc3)n2C2CCCCC2)cc([N+](=O)[O-])c1 | 1 µM (≈ 0.439 µg/mL) | 2 µM (≈ 0.879 µg/mL) | 250 µM (≈ 110 µg/mL) | 250 µM (≈ 110 µg/mL) | 1 µM (≈ 0.439 µg/mL) | 2 µM (≈ 0.879 µg/mL) | 4 µM (≈ 1.76 µg/mL) | 1 µM (≈ 0.439 µg/mL) | 2 µM (≈ 0.879 µg/mL) | 4 µM (≈ 1.76 µg/mL) | – | Activity (Staphylococcus aureus [12]): inactive; Activity (Staphylococcus aureus [13]): inactive; Activity [14]: inactive; Activity (Enterococcus faecalis): inactive; Activity (Escherichia coli): inactive; Activity (Klebsiella pneumoniae): inactive; Activity (Serratia marcescens): inactive; Activity (Pseudomonas aeruginosa): inactive; Activity (Candida albicans): inactive; Activity (Pichia kudriavzevii): inactive; Activity (Candida parapsilosis): inactive; Activity (Candida tropicalis): inactive; Activity (Aspergillus fumigatus): inactive; Activity (Aspergillus flavus): inactive; Activity (Lichtheimia corymbifera): inactive; Activity [15]: inactive; IC50 (HepG2): > 30 µM; viability at 48 h, 30 µM [16]: 87%; IC50 (A-431): > 30 µM; viability at 48 h, 30 µM [17]: 131%
3 | GENTAMICIN | – | – | – | – | – | – | – | – | – | – | – | MIC>99 [11]: > 8 µM
4 | CN[C@@H]1[C@H](O[C@H]2[C@H](O[C@H]3[C@H](O)[C@@H](O)[C@H](N=C(N)N)[C@@H](O)[C@@H]3N=C(N)N)O[C@@H](C)[C@]2(O)C=O)O[C@@H](CO)[C@H](O)[C@H]1O [STREPTOMYCIN] | – | – | – | – | – | – | – | – | – | – | > 32 µM | –
